Measured values published in ChEMBL document CHEMBL3797120, “Identification of 1,2,3-triazole derivatives that protect pancreatic β cells against endoplasmic reticulum stress-mediated dysfunction and death through the inhibition of C/EBP-homologous protein expression” (Bioorg Med Chem, 2016).
Active and inactive are the calls of the source. The calls are words filed in the database; no cut-off is given here.

Experiments:
[1] = test system: INS1; assay: Cytoprotective activity in endoplasmic reticulum stressed rat INS-1 cells assessed as rescue from tunicamycin-mediated reduction in cell survival after 72 hrs by CellTiter-Glo assay; settings: INS1, 72 h
[2] = test system: INS1; assay: Cytoprotective activity in endoplasmic reticulum stressed rat INS-1 cells assessed as rescue from tunicamycin-mediated reduction in cell viability at 10 uM after 72 hrs by CellTiter-Glo assay relative to control; format: functional
Summary of the method: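 INS-1 cells seeded at 3 × 10³/well and exposed for 72 h to Tm 0.1 μg/ml plus compound. Viability measured as ATP by CellTiter-Glo. Tm alone was set to 0% and DMSO without Tm to 100% rescue. Values are the mean of three experiments. EC50 was derived for survival.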

[3] = Inhibition of endoplasmic reticulum stress-mediated upregulation of CHOP protein expression in tunicamycin-treated rat INS-1 cells at 20 uM after 2 to 8 hrs by Western blot method; format: functional, cell-based; settings: INS1
Summary of the method: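 INS-1 cells seeded at 8 × 10⁵ per 60-mm dish and treated with Tm and 20 μM compound or DMSO. Lysates (20 μg protein) were run on 7% SDS-PAGE and blotted with anti-CHOP (1:1000). α-Tubulin served as loading control.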

[4] = Inhibition of endoplasmic reticulum stress-mediated upregulation of CHOP mRNA expression in tunicamycin-treated rat INS-1 cells at 10 uM by qRT-PCR method; format: functional, cell-based; settings: INS1, TDE = time-dependent effect
Summary of the method: (§1)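 INS-1 cells seeded at 4 × 10⁵/well and treated with Tm 0.1 μg/ml plus compound, either for 8 h at indicated concentrations or for indicated times at 10 μM. CHOP mRNA was measured by qRT-PCR with rat primers, normalized to rat cyclophilin A, and reported as fold change.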

[5] = Inhibition of endoplasmic reticulum stress-mediated upregulation of CHOP mRNA expression in tunicamycin-treated rat INS-1 cells after 2 to 8 hrs by qRT-PCR method; format: functional, cell-based; settings: INS1; summary of the method: as §1
[6] = Effect on basal CHOP mRNA expression in rat INS-1 cells at 10 uM after 2 to 8 hrs by qRT-PCR method; format: ADME, cell-based; settings: ins1, 10 µM
Summary of the method: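 INS-1 cells seeded at 4 × 10⁵/well and exposed to DMSO or 10 μM compound without Tm for the indicated times. Total RNA (2 μg) was reverse transcribed. CHOP mRNA was measured by qRT-PCR with rat primers, normalized to rat cyclophilin A, and expressed as fold change.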

[7] = biological target: DNA damage-inducible transcript 3 protein (Mus musculus) (UniProt P35639); assay: Inhibition of endoplasmic reticulum stress-induced CHOP activity in tunicamycin-treated C57BL/6 mouse primary pancreatic islet beta cells assessed as DNA fragmentation at 10 uM after 24 hrs by TUNEL assay (reference value: 40.4%); design: scale not given: the % may be the effect or the level left
Sequence of DNA damage-inducible transcript 3 protein (Mus musculus) (P35639 whole entry, the tested form may be a part): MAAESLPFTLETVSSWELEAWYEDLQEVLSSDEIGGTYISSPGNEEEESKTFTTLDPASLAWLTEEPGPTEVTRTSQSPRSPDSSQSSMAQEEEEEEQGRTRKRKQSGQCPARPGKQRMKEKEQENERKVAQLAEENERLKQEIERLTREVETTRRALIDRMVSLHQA
Summary of the method: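 Primary islet cells from C57BL/6 mice were cultured in CMRL-1066/10% FBS and treated 24 h with Tm 1 μg/ml plus 10 μM compound or DMSO. Cells were fixed in 4% PFA, permeabilized in Triton/citrate, TUNEL-stained (1 h, 37°C), and co-stained for insulin and DAPI. TUNEL+ insulin+ cells were counted as mean ± SD of five wells (~50 islets, 3 mice).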

[8] = Cytoprotective activity against endoplasmic reticulum stress-induced cell death in tunicamycin-treated CHOP knock out C57BL/6 mouse primary pancreatic islet beta cells assessed as DNA fragmentation at 10 uM after 24 hrs by TUNEL assay (reference value: 18.7%); format: functional
Summary of the method: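 Primary islet cells isolated from CHOP−/− knockout mice (age-matched males), cultured in CMRL-1066 with 10% FBS, treated with compound (10 μM) plus tunicamycin (1 μg/ml) for 24 h. Cells fixed in 4% paraformaldehyde, permeabilized with 0.1% Triton X-100 in 0.1% sodium citrate, TUNEL stained (1 h, 37°C), co-stained for insulin and DAPI; % TUNEL+ insulin+ cells counted, five wells, islets from 3 mice.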

[9] = biological target: DNA damage-inducible transcript 3 protein (Rattus norvegicus) (UniProt Q62857); assay: Inhibition of endoplasmic reticulum stress-induced CHOP activity in tunicamycin-treated rat INS-1 cells assessed as DNA fragmentation at 20 uM after 24 hrs by TUNEL assay (reference value: 15%); format: cell-based; design: scale not given: the % may be the effect or the level left; settings: INS1
Sequence of DNA damage-inducible transcript 3 protein (Rattus norvegicus) (Q62857 whole entry, the tested form may be a part): as the sequence (P35639 whole entry, the tested form may be a part) above, with T9A, L10F, T70A, R74S, E97D, P111A, P114A, Q142L counted along it
Summary of the method: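 INS-1 cells seeded at 4 × 10⁴/well and treated 24 h with Tm 0.1 μg/ml plus 20 μM compound. Cells were fixed in 4% PFA, permeabilized, TUNEL-stained 1 h at 37°C, counterstained with DAPI, and imaged by high-content imaging. TUNEL+ percentage is mean ± SD of five images.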

[10] = biological target: DNA damage-inducible transcript 3 protein (Rattus norvegicus) (UniProt Q62857); assay: Inhibition of endoplasmic reticulum stress-induced CHOP activity in rat INS-1 cells assessed as suppression of tunicamycin-induced PARP cleavage at 20 uM after 2 to 24 hrs by Western blot method; format: cell-based; settings: INS1
Summary of the method: (§2)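 INS-1 cells seeded at 8 × 10⁵ per 60-mm dish and treated with or without compound, with or without Tm, for the indicated times. Lysates (20 μg protein) were run on 7% SDS-PAGE and blotted with anti-caspase-3 and anti-PARP (1:1000) to detect cleavage. α-Tubulin served as loading control.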

[11] = biological target: DNA damage-inducible transcript 3 protein (Rattus norvegicus) (UniProt Q62857); assay: Inhibition of endoplasmic reticulum stress-induced CHOP activity in rat INS-1 cells assessed as suppression of tunicamycin-induced caspase-3 cleavage at 20 uM after 2 to 24 hrs by Western blot method; format: cell-based; settings: INS1; summary of the method: as §2
[12] = biological target: DNA damage-inducible transcript 3 protein (Rattus norvegicus) (UniProt Q62857); assay: Inhibition of endoplasmic reticulum stress-induced CHOP activity in rat INS-1 cells assessed as decrease in brefeldin A-induced cell death by measuring cell viability at 5 to 20 uM after 72 hrs by CellTiter-Glo assay; format: cell-based; settings: INS1
Summary of the method: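 INS-1 cells treated 72 h with or without brefeldin A 0.2 μg/ml in the presence of DMSO or compound at indicated concentrations. Viability measured by CellTiter-Glo. Means ± SD of quadruplicates.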

[13] = Effect on growth rate of rat INS-1 cells at 2.5 to 10 uM after 72 hrs by CellTiter-Glo assay relative to control; format: cell-based; settings: ins1, 72 h
Summary of the method: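 INS-1 cells grown with compound alone (no stressor) and viability/growth read by CellTiter-Glo, compared with DMSO-treated cells.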

[14] = biological target: DNA damage-inducible transcript 3 protein (Rattus norvegicus) (UniProt Q62857); assay: Inhibition of endoplasmic reticulum stress-induced CHOP activity in rat INS-1 cells assessed as decrease in sodium palmitate-induced cell death by measuring cell viability at 2.5 to 20 uM after 72 hrs by CellTiter-Glo assay; format: cell-based; settings: INS1
Summary of the method: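 INS-1 cells switched to DMEM/1% FBS/1% BSA and stressed with sodium palmitate (from 5 mM stock in 5% BSA; final 0.2 mM). Treated 72 h with DMSO or compound. Viability measured by CellTiter-Glo. Means ± SD of quadruplicates.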

[15] = biological target: DNA damage-inducible transcript 3 protein (Mus musculus) (UniProt P35639); assay: Inhibition of endoplasmic reticulum stress-induced CHOP activity in mouse BetaTC6 cells assessed as decrease in tunicamycin-induced cell death by measuring cell viability at 2.5 to 20 uM after 72 hrs by CellTiter-Glo assay; format: cell-based; settings: Beta-TC6
Summary of the method: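 βTC6 mouse insulinoma cells (DMEM, 15% FBS) seeded at 3 × 10³/well and treated 72 h with Tm 0.25 μg/ml plus DMSO or compound. Viability measured by CellTiter-Glo and expressed as fold change versus Tm alone = 1. Means ± SD of triplicates.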

[16] = biological target: DNA damage-inducible transcript 3 protein (Rattus norvegicus) (UniProt Q62857); assay: Inhibition of endoplasmic reticulum stress-induced CHOP activity in rat INS-1 cells assessed as restoration of tunicamycin-mediated reduction of 20 mM glucose-stimulated insulin secretion preincubated for 24 hrs followed by glucose addition and subsequent incubation for 45 mins by ELISA; format: cell-based; settings: INS1
Summary of the method: (§3)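 INS-1 cells seeded at 1 × 10⁵/well and treated 24 h with compounds (with or without Tm). They were washed in Krebs-HEPES buffer pH 7.4 with 1% BSA, preincubated 1 h in 2.5 mM glucose, then stimulated 45 min with 2.5 or 20 mM glucose. Secreted insulin was measured by ELISA and normalized to Bradford total protein. The index is 20 mM/2.5 mM secretion from triplicate wells.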

[17] = Effect on 20 mM glucose-stimulated insulin secretion in rat INS-1 cells preincubated for 24 hrs followed by glucose addition and subsequent incubation for 45 mins by ELISA; format: ADME, cell-based; settings: ins1, 0.75 h; summary of the method: as §3
[18] = Effect on 2.5 mM glucose-stimulated insulin secretion in rat INS-1 cells preincubated for 24 hrs followed by glucose addition and subsequent incubation for 45 mins by ELISA; format: ADME, cell-based; settings: ins1, 0.75 h; summary of the method: as §3
[19] = test system: Mus musculus; assay: Antidiabetic activity in streptozotocin-induced diabetic C57BL/6 mouse model assessed as decrease in blood glucose level at 20 mg/kg, ip administered for 5 consecutive days with streptozotocin followed by 2 more weeks compound addition without streptozotocin measured every 3 day of compound dosing by glucometer relative to control; format: functional, organism-based
Summary of the method: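 Ten-week-old male C57BL/6 mice given STZ 50 mg/kg i.p. (in Na-citrate) once daily for 5 days, together with test agent 20 mg/kg i.p. (2 mg/ml in 10% DMSO/saline; n = 7) or vehicle (n = 6). Dosing without STZ then continued for 2 more weeks. Fasting (5 h) tail blood glucose read by glucometer every third day.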

[20] = test system: Mus musculus; assay: (§4) Antidiabetic activity in streptozotocin-induced diabetic C57BL/6 mouse model assessed as total pancreatic islet area at 20 mg/kg, ip administered for 5 consecutive days with streptozotocin followed by 2 more weeks compound addition without streptozotocin measured post last dose by DAPI staining-based confocal microscopy (reference value: 21.3 +/- 4.4%); format: functional
[21] = test system: Mus musculus; assay: as §4, with “increase in level of insulin-positive beta cells per” for “total”, “islet” for “islet area”, “relative to control” for “(reference value: 21.3 +/- 4.4%)”; format: functional, organism-based

With CCc1ccc(-n2nnc(C(=O)Nc3cccc(F)c3)c2C)cc1 the EC50 [1] was 2.8 µM, the “%max” value [2] was 87% and the inhibition [3] was “Active”. The inhibition [4] was “tde”, the inhibition [5] was “Dose-dependent effect” and the Activity [6] was “Non-toxic”. It also gave an Activity [7] of 9%, an Activity [8] of 14.6% and an Activity [9] of 1.5%. For the same compound, the inhibition [10] was “Active”, the inhibition [11] was “Active” and the inhibition [12] was “Active”. For the same compound, the Activity [13] was “Non-toxic”, the inhibition [14] was “Active” and the inhibition [15] was “Active”. The inhibition [16] was “Active”, the Activity [17] was “Non-toxic” and the Activity [18] was “Non-toxic”. The Activity [19] was “Active”, the Activity [20] was 44.2% and the Activity [21] was “Active”.
